Experimental data: ChEMBL document CHEMBL1806410, “Design and synthesis of pyridine-substituted itraconazole analogues with improved antifungal activities, water solubility and bioavailability” (Bioorg Med Chem Lett, 2011)
In brackets after ≈: the same amount, converted by molar mass.

Legend:
[1] = system: Candida albicans; assay: Antifungal activity against Candida albicans JLC 30364 by broth microdilution method; format: functional
Summary of the method: (§1)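 MICs were determined by broth microdilution following NCCLS guidelines (M38-P for filamentous fungi). The panel covered four yeast species and two Aspergillus species, with two strains per species. Itraconazole served as positive control.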

[2] = system: Candida albicans; assay: Antifungal activity against Candida albicans JLC 31374 by broth microdilution method; format: functional; summary of the method: as §1
[3] = system: Candida parapsilosis; assay: Antifungal activity against Candida parapsilosis JLC 30365 by broth microdilution method; format: functional; details: Lodderomyces parapsilosis; summary of the method: as §1
[4] = system: Candida parapsilosis; assay: Antifungal activity against Candida parapsilosis JLC 30275 by broth microdilution method; format: functional; details: Lodderomyces parapsilosis; summary of the method: as §1
[5] = system: Pichia kudriavzevii; assay: Antifungal activity against Candida krusei JLC 30366 by broth microdilution method; format: functional; summary of the method: as §1
[6] = system: Pichia kudriavzevii; assay: Antifungal activity against Candida krusei JLC 30386 by broth microdilution method; format: functional; summary of the method: as §1
[7] = system: Cryptococcus neoformans; assay: Antifungal activity against Cryptococcus neoformans JLC 50122 by broth microdilution method; format: functional; summary of the method: as §1
[8] = system: Cryptococcus neoformans; assay: Antifungal activity against Cryptococcus neoformans JLC 50123 by broth microdilution method; format: functional; summary of the method: as §1
[9] = system: Aspergillus fumigatus; assay: Antifungal activity against Aspergillus fumigatus JLC 30506 by broth microdilution method; format: functional; summary of the method: as §1
[10] = system: Aspergillus fumigatus; assay: Antifungal activity against Aspergillus fumigatus JLC 30883 by broth microdilution method; format: functional; summary of the method: as §1
[11] = system: Aspergillus flavus; assay: Antifungal activity against Aspergillus flavus JLC 30784 by broth microdilution method; format: functional; summary of the method: as §1
[12] = system: Aspergillus flavus; assay: Antifungal activity against Aspergillus flavus JLC 40437 by broth microdilution method; format: functional; summary of the method: as §1
[13] = Half life in rat at 10 mg/kg, po administered as single dose; format: ADME, organism-based; design: dose 10 mg/kg, route oral; details: in vivo
Summary of the method: (§2)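 Rats received a single dose of compound, either oral (10 mg/kg) or intravenous (10, 5 or 2.5 mg/kg). Plasma levels were followed, and the reported parameters were Cmax, Tmax, AUC0–t, half-life, clearance and bioavailability (F).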

[14] = Solubility of the compound in water at pH 1.2; format: physicochemical
[15] = Cmax in rat at 10 mg/kg, po administered as single dose; format: ADME, organism-based; design: dose 10 mg/kg, route oral; details: in vivo; summary of the method: as §2
[16] = Tmax in rat at 10 mg/kg, po administered as single dose; format: ADME, organism-based; design: dose 10 mg/kg, route oral; details: in vivo; summary of the method: as §2
[17] = AUC (0 to t) in rat at 10 mg/kg, po administered as single dose; format: ADME, organism-based; design: dose 10 mg/kg, route oral; details: plasma; summary of the method: as §2
[18] = Half life in rat at 10 mg/kg, iv administered as single dose; format: ADME, organism-based; design: dose 10 mg/kg, route intravenous; details: in vivo; summary of the method: as §2
[19] = Clearance in rat at 10 mg/kg, iv administered as single dose; format: ADME, organism-based; design: dose 10 mg/kg, route intravenous; details: in vivo; summary of the method: as §2
[20] = Oral bioavailability in rat at 10 mg/kg, administered as single dose; format: ADME, organism-based; details: in vivo; summary of the method: as §2
[21] = AUC (0 to t) in rat at 10 mg/kg, iv administered as single dose; format: ADME, organism-based; design: dose 10 mg/kg, route intravenous; details: plasma; summary of the method: as §2

| Compound | MIC [1] [µg/mL] | MIC [2] [µg/mL] | MIC [3] [µg/mL] | MIC [4] [µg/mL] | MIC [5] [µg/mL] | MIC [6] [µg/mL] | MIC [7] [µg/mL] | MIC [8] [µg/mL] | MIC [9] [µg/mL] | MIC [10] [µg/mL] | MIC [11] [µg/mL] | MIC [12] [µg/mL] | further results |
| --- | --- | --- | --- | --- | --- | --- | --- | --- | --- | --- | --- | --- | --- |
| CCC(CC)n1ncn(-c2ccc(N3CCN(c4ccc(OC[C@H]5CO[C@](Cn6cncn6)(c6ccc(F)cc6F)O5)cc4)CC3)cn2)c1=O | 0.0625 (≈ 0.0909 µM) | 0.0625 (≈ 0.0909 µM) | 0.5 (≈ 0.727 µM) | 0.5 (≈ 0.727 µM) | 0.125 (≈ 0.182 µM) | 0.125 (≈ 0.182 µM) | 0.125 (≈ 0.182 µM) | 0.125 (≈ 0.182 µM) | 0.5 (≈ 0.727 µM) | 0.5 (≈ 0.727 µM) | 0.0625 (≈ 0.0909 µM) | 0.0625 (≈ 0.0909 µM) | – |
| CC(C)Cn1ncn(-c2ccc(N3CCN(c4ccc(OC[C@H]5CO[C@](Cn6cncn6)(c6ccc(F)cc6F)O5)cc4)CC3)cn2)c1=O | 0.015 (≈ 0.0223 µM) | 0.015 (≈ 0.0223 µM) | 0.25 (≈ 0.371 µM) | 0.25 (≈ 0.371 µM) | 0.125 (≈ 0.186 µM) | 0.125 (≈ 0.186 µM) | 0.25 (≈ 0.371 µM) | 0.25 (≈ 0.371 µM) | 0.125 (≈ 0.186 µM) | 0.125 (≈ 0.186 µM) | 0.0625 (≈ 0.0928 µM) | 0.0625 (≈ 0.0928 µM) | – |
| CC(CO)n1ncn(-c2ccc(N3CCN(c4ccc(OC[C@H]5CO[C@](Cn6cncn6)(c6ccc(F)cc6F)O5)cc4)CC3)cn2)c1=O (stereo partly specified) | 0.0625 (≈ 0.0925 µM) | 0.0625 (≈ 0.0925 µM) | 0.5 (≈ 0.74 µM) | 0.5 (≈ 0.74 µM) | 0.0625 (≈ 0.0925 µM) | 0.0625 (≈ 0.0925 µM) | 0.0625 (≈ 0.0925 µM) | 0.0625 (≈ 0.0925 µM) | 1 (≈ 1.48 µM) | 1 (≈ 1.48 µM) | 0.125 (≈ 0.185 µM) | 0.125 (≈ 0.185 µM) | – |
| CC(C)n1ncn(-c2ccc(N3CCN(c4ccc(OC[C@H]5CO[C@](Cn6cncn6)(c6ccc(F)cc6F)O5)cc4)CC3)cn2)c1=O | 0.0075 (≈ 0.0114 µM) | 0.0075 (≈ 0.0114 µM) | 0.25 (≈ 0.379 µM) | 0.25 (≈ 0.379 µM) | 0.0625 (≈ 0.0947 µM) | 0.0625 (≈ 0.0947 µM) | 0.25 (≈ 0.379 µM) | 0.25 (≈ 0.379 µM) | 0.125 (≈ 0.189 µM) | 0.125 (≈ 0.189 µM) | 0.125 (≈ 0.189 µM) | 0.125 (≈ 0.189 µM) | half-life [13]: 3.45 h; solubility ([14]; water, read-out: solubility): 320 µg/mL (≈ 485 µM); Cmax [15]: 159 ng/mL; Tmax [16]: 3 h; AUC(0-t) [17]: 1220 ng·h/mL |
| CC(CCO)n1ncn(-c2ccc(N3CCN(c4ccc(OC[C@H]5CO[C@](Cn6cncn6)(c6ccc(F)cc6F)O5)cc4)CC3)nc2)c1=O (stereo partly specified) | < 0.0625 | < 0.0625 | < 0.0625 | < 0.0625 | 2 (≈ 2.9 µM) | 2 (≈ 2.9 µM) | 0.0625 (≈ 0.0906 µM) | 0.0625 (≈ 0.0906 µM) | 4 (≈ 5.8 µM) | 4 (≈ 5.8 µM) | 4 (≈ 5.8 µM) | 4 (≈ 5.8 µM) | – |
| CC(CO)Cn1ncn(-c2ccc(N3CCN(c4ccc(OC[C@H]5CO[C@](Cn6cncn6)(c6ccc(F)cc6F)O5)cc4)CC3)cn2)c1=O (stereo partly specified) | < 0.0156 | < 0.0156 | < 0.0156 | < 0.0156 | < 0.0156 | < 0.0156 | 0.03 (≈ 0.0435 µM) | 0.03 (≈ 0.0435 µM) | 0.5 (≈ 0.725 µM) | 0.5 (≈ 0.725 µM) | 0.125 (≈ 0.181 µM) | 0.125 (≈ 0.181 µM) | – |
| CCC(C)n1ncn(-c2ccc(N3CCN(c4ccc(OC[C@H]5CO[C@](Cn6cncn6)(c6ccc(F)cc6F)O5)cc4)CC3)cn2)c1=O (stereo partly specified) | 0.03 (≈ 0.0445 µM) | 0.03 (≈ 0.0445 µM) | 0.5 (≈ 0.742 µM) | 0.5 (≈ 0.742 µM) | 0.0625 (≈ 0.0928 µM) | 0.0625 (≈ 0.0928 µM) | 1 (≈ 1.48 µM) | 1 (≈ 1.48 µM) | 0.5 (≈ 0.742 µM) | 0.5 (≈ 0.742 µM) | 0.5 (≈ 0.742 µM) | 0.5 (≈ 0.742 µM) | – |
| CC(CO)Cn1ncn(-c2ccc(N3CCN(c4ccc(OC[C@H]5CO[C@](Cn6cncn6)(c6ccc(F)cc6F)O5)cc4)CC3)nc2)c1=O (stereo partly specified) | 0.0625 (≈ 0.0906 µM) | 0.0625 (≈ 0.0906 µM) | 2 (≈ 2.9 µM) | – | 0.125 (≈ 0.181 µM) | 0.125 (≈ 0.181 µM) | 0.0625 (≈ 0.0906 µM) | 0.0625 (≈ 0.0906 µM) | > 32 | > 32 | > 0.5 | > 0.5 | – |
| CCC(C)n1ncn(-c2ccc(N3CCN(c4ccc(OCC5COC(Cn6cncn6)(c6ccc(Cl)cc6Cl)O5)cc4)CC3)cc2)c1=O (stereo unspecified) [ITRACONAZOLE] | 0.125 (≈ 0.177 µM) | 0.125 (≈ 0.177 µM) | 0.25 (≈ 0.354 µM) | 0.25 (≈ 0.354 µM) | 0.0625 (≈ 0.0886 µM) | 0.0625 (≈ 0.0886 µM) | 1 (≈ 1.42 µM) | 1 (≈ 1.42 µM) | 0.25 (≈ 0.354 µM) | 0.25 (≈ 0.354 µM) | 0.125 (≈ 0.177 µM) | 0.125 (≈ 0.177 µM) | half-life [13]: 2.57 h; half-life [18]: 22 h; clearance [19]: 322 mL/min/kg; bioavailability [20]: 8%; solubility ([14]; buffer): 16 µg/mL (≈ 22.7 µM); Cmax [15]: 6.28 ng/mL; Tmax [16]: 3 h; AUC(0-t) [17]: 27.5 ng·h/mL; AUC(0-t) [21]: 343 ng·h/mL |
